The values below come from ChEMBL document CHEMBL3853294, “Design, synthesis and biological evaluation of novel HSP70 inhibitors: N, N'-disubstituted thiourea derivatives” (Eur J Med Chem, 2016).

Series [1] has as its target Chaperone protein DnaK (Escherichia coli) (UniProt P0A6Y8). The series can be described thus: Inhibition of Escherichia coli DnaK ATPase activity incubated on shaker for 10 mins followed by 30 mins incubation by malachite green reagent based colorimetric assay.
Series [2] has the same target. Put plainly: Inhibition of Escherichia coli DnaK ATPase activity at 200 uM incubated on shaker for 10 mins followed by 30 mins incubation by malachite green reagent based colorimetric assay.
The species named for series [3] is Homo sapiens. The series can be described thus: Inhibition of HSP70 in human BT/LapR1.0 cells assessed as potentiation of 1 uM of lapatinib-induced growth inhibition at 10 uM after 72 hrs by cell titer-glo based luminescence assay. The method in brief: (§1)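 Cells were trypsinised and seeded at 5000 cells/well, then cultured 24 h at 37 °C. Compound was added at 10 µM, alone or with 1 µM lapatinib, and incubated 72 h at 37 °C. CellTiter-Glo reagent was added at a volume equal to the medium, followed by 3 min shaking and 10 min at room temperature. Luminescence (ATP) was read and normalised to the blank control group.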
(In general: In ATP-based viability assays light output follows the ATP content of the culture.)

The species entered for series [4] is Homo sapiens. The series can be described thus: Inhibition of HSP70 in human BT/LapR1.0 cells assessed as potentiation of 1 uM of lapatinib-induced growth inhibition after 72 hrs by measuring coefficient of drug interaction by cell titer-glo based luminescence assay.
Series [5] in a line: Growth inhibition of human BT474 cells at 10 uM after 72 hrs by cell titer-glo based luminescence assay. The note with it: read-out: GI. Set-up: species or system BT-474. Put shortly: as §1
Series [6] concerns BT-474. The series can be described thus: Potentiation of lapatinib-induced growth inhibition of human BT474 cells at 10 uM after 72 hrs by cell titer-glo based luminescence assay. It counts as functional. The note with it: BT-474, 72 h, read-out: GI. The method in brief:
as §1

Series [7] is described as follows: Growth inhibition of human BT/LapR1.0 cells at 10 uM after 72 hrs by cell titer-glo based luminescence assay. The note with it: read-out: GI. Put shortly:
as §1

In series [8] the test system is BT-474. Put plainly: Potentiation of lapatinib-induced growth inhibition of human BT474 cells assessed as coefficient of drug interaction after 72 hrs by cell titer-glo based luminescence assay. The series is classed as functional.

With `COc1ccc(-c2nc(-c3cc(C(F)(F)F)cc(C(F)(F)F)c3)n(Cc3ccc(C(N)=O)cc3)c2-c2ccc(OC)cc2)cc1`, the results for the inhibition result in series [1] and in series [2] were “Dose-dependent effect” and 53%, respectively.

In the case of `COc1cc(/C=C/C(=O)NC(NC(=S)Nc2ccccc2C)C2CC2)cc(OC)c1OC` (configuration not stated), in series [3], the growth inhibition (GI) amounted to 44.2%. The Activity in series [4] was 0.79; in series [8] it was less than 1. Besides, the inhibition at 72 h, 10 µM in series [5] was determined as 44%; in series [7] it was 6.8%. Further, in series [6], the inhibition of growth at 10 µM was 87.4%. In series [2], this compound came in with an inhibition of less than 20%.

`COc1cc(/C=C/C(=O)NC(NC(=S)Nc2ccccc2)C(C)(C)C)cc(OC)c1OC` (configuration not stated): the growth inhibition (GI) in series [3] was determined as 48.8%. The Activity in series [4] and in series [8] was less than 1 in each case. Further, the inhibition at 72 h, 10 µM in series [5] was 2.2%; in series [7], 2.9%. Further, the inhibition of growth at 10 µM in series [6] was 83.2%. The inhibition in series [2] is less than 20%.

Consider `N#Cc1ccc(COC[C@H]2O[C@@H](n3c(NCc4ccc(Cl)c(Cl)c4)nc4c(N)ncnc43)[C@H](O)[C@@H]2O)cc1`, for which the inhibition entry is “Dose-dependent effect” in series [1] and 43% in series [2].

On to `COc1cc(/C=C/C(=O)NC(NC(=S)Nc2ccccc2C)C(C)(C)C)cc(OC)c1OC` (configuration not stated), for which the growth inhibition (GI) in series [3] was found to be 30.1%. Further, the Activity in series [4] and in series [8] was less than 1 each time. In addition, the inhibition at 72 h, 10 µM worked out at 8.2% in series [5] and 9.9% in series [7]. The inhibition of growth at 10 µM in series [6] was found to be 81.4%. In series [2], this compound gave an inhibition of 50.5%.

On to `CC(C)C(NC(=O)/C=C/c1ccccc1)NC(=S)NC1CCCCC1` (configuration not stated), for which the growth inhibition (GI) in series [3] was determined as 75.8%. Further, the Activity in series [4] and in series [8] was less than 1 throughout. For the same compound, the inhibition at 72 h, 10 µM in series [5] was 10.3%; in series [7], 13.3%. For the same compound, the inhibition of growth at 10 µM in series [6] was determined as 80.6%. The compound also returned an inhibition in series [2] of less than 20%.

`Cc1ccccc1NC(=S)NC(NC(=O)/C=C/c1ccccc1)C1CC1` (configuration not stated): in series [3], the growth inhibition (GI) turned out to be 20%. Further, the Activity in series [4] and in series [8] was less than 1 throughout. Further, the inhibition at 72 h, 10 µM turned out to be 6% in series [5] and 8.7% in series [7]. Besides, in series [6], the inhibition of growth at 10 µM is 78.6%. For the same compound, the inhibition in series [2] was found to be 65.4%.

Consider `COc1ccc(NC(=S)NC(NC(=O)/C=C/c2cc(OC)c(OC)c(OC)c2)C(C)C)cc1` (configuration not stated), for which the growth inhibition (GI) in series [3] was 23.4%. Further, the Activity in series [4] and in series [8] was less than 1 in each case. For the same compound, the inhibition at 72 h, 10 µM in series [5] is 11.5%; in series [7], 15.4%. Further, the inhibition of growth at 10 µM in series [6] was found to be 78.5%. Besides, the inhibition in series [2] is less than 20%.

Take `COc1cc(/C=C/C(=O)NC(NC(=S)Nc2ccccn2)C2CC2)cc(OC)c1OC` (configuration not stated): in series [3], the growth inhibition (GI) is 59.6%. Moreover, the Activity in series [4] and in series [8] was less than 1 each time. The inhibition at 72 h, 10 µM in series [5] is 20.1%; in series [7], 17.4%. The inhibition of growth at 10 µM in series [6] is 87.8%. For the same compound, the inhibition in series [2] was less than 20%.

Regarding `Cc1ccccc1NC(=S)NC(CC(C)C)NC(=O)/C=C/c1ccccc1` (configuration not stated), the growth inhibition (GI) in series [3] came out at 23.3%. Moreover, the Activity in series [4] was less than 1; in series [8], 0.84. Also, the inhibition at 72 h, 10 µM in series [5] was 9.8%; in series [7], 12.8%. Also, in series [6], the inhibition of growth at 10 µM amounted to 81.6%. Besides, in series [2], the inhibition was less than 20%.

On to `CNC(=S)NC(CC(C)C)NC(=O)/C=C/c1cc(OC)c(OC)c(OC)c1` (configuration not stated), for which the growth inhibition (GI) in series [3] came to 30.9%. For the same compound, the Activity in series [4] and in series [8] was less than 1 throughout. The inhibition at 72 h, 10 µM is 10.5% in series [5] and 13% in series [7]. Besides, in series [6], the inhibition of growth at 10 µM is 79.8%. In addition, in series [2], the inhibition is less than 20%.
